≈ marks a conversion by molar mass, not a printed value.

Assay [1] concerns Enterococcus faecalis. As to the kind of experiment: Antibacterial activity against Enterococcus faecalis ATCC 29212. The assay is classed as functional. In short, it runs like this:
(§1)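 Broth microdilution MIC in Mueller Hinton II broth, 384-well format, quadruplicate wells. The compound is serially diluted two-fold from DMSO stocks, with final concentrations half of 64 to 0.0625 µg/mL. The inoculum is a 0.5 McFarland culture diluted 100-fold, mixed 1:1 with compound to 20 µL per well. Plates are incubated 24 h at 35 °C. MIC is the lowest concentration with no visible growth; OD620 is also read.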

In assay [2] the test system is Staphylococcus aureus. In words: Antibacterial activity against Staphylococcus aureus ATCC 29213. The assay is classed as functional. The method in brief: as §1

Regarding `CC[C@H]1OC(=O)[C@H](C)[C@@H](O[C@H]2C[C@@](C)(OC)[C@@H](O)[C@H](C)O2)[C@H](C)[C@@H](O[C@@H]2O[C@H](C)C[C@H](N(C)C)[C@H]2OC(=O)CCNC(=O)OC(C)(C)C)[C@@](C)(O)C[C@@H](C)C(=O)[C@H](C)[C@@H](OC(=O)CCNC(=O)OC(C)(C)C)[C@@]1(C)O`, the MIC in assay [1] and in assay [2] was above 32 µg/mL in each case.
Take `CCC(=O)O[C@H]1[C@H](O[C@@H]2[C@@H](C)[C@H](O[C@H]3C[C@@](C)(OC)[C@@H](O)[C@H](C)O3)[C@@H](C)C(=O)O[C@H](CC)[C@](C)(O)[C@H](OC(=O)CC)[C@@H](C)C(=O)[C@H](C)C[C@]2(C)O)O[C@H](C)C[C@@H]1N(C)C`: the MIC in assay [1] and in assay [2] was 32 µg/mL (≈ 37.8 µM) in each case.
In the case of `CCCCCCCC(=O)O[C@@H]1[C@@H](C)C(=O)[C@H](C)C[C@](C)(O)[C@H](O[C@@H]2O[C@H](C)C[C@H](N(C)C)[C@H]2O)[C@@H](C)[C@H](O[C@H]2C[C@@](C)(OC)[C@@H](OC(=O)CCCCCCC)[C@H](C)O2)[C@@H](C)C(=O)O[C@H](CC)[C@]1(C)O`, the MIC in assay [1] and in assay [2] was above 32 µg/mL each time.
For `C=CCCC(=O)O[C@H]1[C@H](O[C@@H]2[C@@H](C)[C@H](O[C@H]3C[C@@](C)(OC)[C@@H](O)[C@H](C)O3)[C@@H](C)C(=O)O[C@H](CC)[C@](C)(O)[C@H](OC(=O)CCC=C)[C@@H](C)C(=O)[C@H](C)C[C@]2(C)O)O[C@H](C)C[C@@H]1N(C)C`, the MIC in assay [1] is above 32 µg/mL; in assay [2] it was 32 µg/mL (≈ 35.6 µM).
On to `CCCCCCCC(=O)O[C@@H]1[C@@H](C)C(=O)[C@H](C)C[C@](C)(O)[C@H](O[C@@H]2O[C@H](C)C[C@H](N(C)C)[C@H]2O)[C@@H](C)[C@H](O[C@H]2C[C@@](C)(OC)[C@@H](O)[C@H](C)O2)[C@@H](C)C(=O)O[C@H](CC)[C@]1(C)O`, for which the MIC in assay [1] and in assay [2] was 32 µg/mL (≈ 37.2 µM) throughout.
As to `CC[C@H]1OC(=O)[C@H](C)[C@@H](O[C@H]2C[C@@](C)(OC)[C@@H](O)[C@H](C)O2)[C@H](C)[C@@H](O[C@@H]2O[C@H](C)C[C@H](N(C)C)[C@H]2O)[C@@](C)(O)C[C@@H](C)C(=O)[C@H](C)[C@@H](OC(=O)CCNC(=O)OC(C)(C)C)[C@@]1(C)O`, the MIC in assay [1] was above 32 µg/mL; in assay [2], 32 µg/mL (≈ 35.4 µM).
For `CC[C@H]1OC(=O)[C@H](C)[C@@H](O[C@H]2C[C@@](C)(OC)[C@@H](O)[C@H](C)O2)[C@H](C)[C@@H](O[C@@H]2O[C@H](C)C[C@H](N(C)C)[C@H]2O)[C@](C)(O)C[C@@H](C)C(=O)[C@H](C)[C@@H](O)[C@]1(C)O` [ERYTHROMYCIN], in that order: 2 µg/mL (≈ 2.73 µM) and 1 µg/mL (≈ 1.36 µM).
The corresponding values for `CC[C@H]1OC(=O)[C@H](C)[C@@H](O[C@H]2C[C@@](C)(OC)[C@@H](O)[C@H](C)O2)[C@H](C)[C@@H](O[C@@H]2O[C@H](C)C[C@H](N(C)C)[C@H]2OC(C)=O)[C@@](C)(O)C[C@@H](C)C(=O)[C@H](C)[C@@H](OC(=O)CCNC(=O)OC(C)(C)C)[C@@]1(C)O` are above 32 µg/mL and 32 µg/mL (≈ 33.8 µM).
`CC[C@H]1OC(=O)[C@H](C)[C@@H](O[C@H]2C[C@@](C)(OC)[C@@H](OP(=O)(Oc3ccccc3)Oc3ccccc3)[C@H](C)O2)[C@H](C)[C@@H](O[C@@H]2O[C@H](C)C[C@H](N(C)C)[C@H]2OC(C)=O)[C@@](C)(O)C[C@@H](C)C(=O)[C@H](C)[C@@H](OC(=O)CCNC(=O)OC(C)(C)C)[C@@]1(C)O`: the MIC in assay [1] and in assay [2] was above 32 µg/mL throughout.
For the compound `C=CCCC(=O)O[C@@H]1[C@@H](C)C(=O)[C@H](C)C[C@](C)(O)[C@H](O[C@@H]2O[C@H](C)C[C@H](N(C)C)[C@H]2O)[C@@H](C)[C@H](O[C@H]2C[C@@](C)(OC)[C@@H](O)[C@H](C)O2)[C@@H](C)C(=O)O[C@H](CC)[C@]1(C)O`, the MIC in assay [1] was found to be 32 µg/mL (≈ 39.2 µM); in assay [2] it was 16 µg/mL (≈ 19.6 µM).
For the compound `CCC(=O)O[C@@H]1[C@@H](C)C(=O)[C@H](C)C[C@](C)(O)[C@H](O[C@@H]2O[C@H](C)C[C@H](N(C)C)[C@H]2O)[C@@H](C)[C@H](O[C@H]2C[C@@](C)(OC)[C@@H](O)[C@H](C)O2)[C@@H](C)C(=O)O[C@H](CC)[C@]1(C)O`, the MIC was determined as 32 µg/mL (≈ 40.5 µM) in assay [1] and 16 µg/mL (≈ 20.3 µM) in assay [2].
The corresponding values for `CCCCCCCC(=O)O[C@H]1[C@H](O[C@@H]2[C@@H](C)[C@H](O[C@H]3C[C@@](C)(OC)[C@@H](O)[C@H](C)O3)[C@@H](C)C(=O)O[C@H](CC)[C@](C)(O)[C@H](OC(=O)CCCCCCC)[C@@H](C)C(=O)[C@H](C)C[C@]2(C)O)O[C@H](C)C[C@@H]1N(C)C` are above 32 µg/mL and above 32 µg/mL.
For the compound `CCCCCCCC(=O)O[C@H]1[C@H](O[C@@H]2[C@@H](C)[C@H](O[C@H]3C[C@@](C)(OC)[C@@H](OP(=O)(Oc4ccccc4)Oc4ccccc4)[C@H](C)O3)[C@@H](C)C(=O)O[C@H](CC)[C@](C)(O)[C@H](OC(=O)CCCCCCC)[C@@H](C)C(=O)[C@H](C)C[C@]2(C)O)O[C@H](C)C[C@@H]1N(C)C`, the MIC in assay [1] and in assay [2] was above 32 µg/mL in each case.
For the compound `C=CCCC(=O)O[C@H]1[C@H](O[C@@H]2[C@@H](C)[C@H](O[C@H]3C[C@@](C)(OC)[C@@H](OP(=O)(Oc4ccccc4)Oc4ccccc4)[C@H](C)O3)[C@@H](C)C(=O)O[C@H](CC)[C@](C)(O)[C@H](OC(=O)CCC=C)[C@@H](C)C(=O)[C@H](C)C[C@]2(C)O)O[C@H](C)C[C@@H]1N(C)C`, the MIC in assay [1] and in assay [2] was above 32 µg/mL throughout.
Consider `CCC(=O)O[C@H]1[C@H](O[C@@H]2[C@@H](C)[C@H](O[C@H]3C[C@@](C)(OC)[C@@H](OP(=O)(Oc4ccccc4)Oc4ccccc4)[C@H](C)O3)[C@@H](C)C(=O)O[C@H](CC)[C@](C)(O)[C@H](OC(=O)CC)[C@@H](C)C(=O)[C@H](C)C[C@]2(C)O)O[C@H](C)C[C@@H]1N(C)C`, for which the MIC in assay [1] and in assay [2] was above 32 µg/mL each time.

Source of the values: ChEMBL document CHEMBL1152128, “Catalytic site-selective synthesis and evaluation of a series of erythromycin analogs” (2008).
